The values that follow come from ChEMBL document CHEMBL2440020, “Design, Synthesis, and Anti-leukemic Activity of Stereochemically Defined Constrained Analogs of FTY720 (Gilenya)” (ACS Med Chem Lett, 2013).

Each structure is given as a SMILES string. Active and inactive are the calls of the source. The rule behind the calls is not given here.

Assay type in all cases: functional, cell-based
For test [1], the system named is SUP-B15. Nature of the test: Cytotoxicity against Ph-positive human SUP-B15 cells at 0.1 to 10 uM after 72 hrs by vital dye exclusion/flow cytometric analysis.
Test [2] has as its system PC-3. The experiment in a line: Cytotoxicity against human PC3 cells after 72 hrs by vital dye exclusion/flow cytometric analysis. As to conditions: PC-3, 72 h. In short, it runs like this:
(§1)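 Viability of human leukaemia and prostate cancer lines, and of murine bone marrow cells expressing BCR-Abl p190, was scored by vital dye exclusion and flow cytometry after 72 h of exposure. IC50 values are given as means with SEM and were compared with the reference control by two-tailed t-test.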

The nature of test [3]: Cytotoxicity against BCR-ABL fusion protein 190 expressing mouse bone marrow cells after 72 hrs by vital dye exclusion/flow cytometric analysis. The settings on record: Bone marrow cell. In short, it runs like this: as §1
Test [4] has as its system DU-145. Nature of the test: Cytotoxicity against human DU145 cells after 72 hrs by vital dye exclusion/flow cytometric analysis. As to conditions: DU-145, 72 h. The procedure, abridged:
as §1

A short description of test [5]: Cytotoxicity against Ph-positive human SUP-B15 cells after 72 hrs by vital dye exclusion/flow cytometric analysis. The settings on record: SUP-B15, 72 h. In short, it runs like this:
as §1

Test [6] can be described thus: Cytotoxicity against Ph-negative human BLIN-1 cells after 72 hrs by vital dye exclusion/flow cytometric analysis. In short, it runs like this: as §1
Test [7] has as its system CCRF-CEM. The experiment in a line: Cytotoxicity against Ph-negative human CCRF-CEM cells after 72 hrs by vital dye exclusion/flow cytometric analysis. In short, it runs like this:
as §1

Test [8] has as its system NALM-6. The experiment in a line: Cytotoxicity against Ph-negative human NALM6 cells after 72 hrs by vital dye exclusion/flow cytometric analysis. The settings on record: NALM-6, 72 h. The procedure, abridged: as §1
The subject of test [9] is BV-173. The experiment in a line: Cytotoxicity against Ph-positive human BV173 cells after 72 hrs by vital dye exclusion/flow cytometric analysis. The settings on record: BV-173, 72 h. The procedure, abridged: as §1
Test [10] is described as follows: Downregulation of 4F2hc surface expression in Ph-positive human SUP-B15 cells at 10 uM after 72 hrs by vital dye exclusion/flow cytometric analysis.

On to `CCCCCCCCc1ccc(CO[C@@H]2CCN[C@H]2CO)cc1`, for which the outcome in test [1] was inactive.
For `CCCCCCCCc1ccc(CCC(N)(CO)CO)cc1` [FINGOLIMOD], the IC50 turned out to be 9.8 µM in test [2]; 3.3 µM in [3]; 6.5 µM in [4]; 6.8 µM in test [5]; 5.5 µM in [6]; 6.8 µM in test [7]. Also, the half-maximal inhibitory concentration (IC50) turned out to be 9.6 µM in [8] and 6.3 µM in test [9].
On to `CCCCCCCCc1ccc(CO[C@H]2CN[C@H](CO)C2)cc1`, for which the concentration for half-maximal inhibition (IC50) was determined as 14.3 µM in test [2]; 5.7 µM in [3]; 10.8 µM in test [4]; 7.7 µM in test [5]; 7.5 µM in test [6]; 11 µM in test [7]. Further, the results for the IC50 in test [8] and in [9] were 15 µM and 10.4 µM, respectively.
As to `CCCCCCCCc1ccc(CO[C@H]2CN[C@@H](CO)C2)cc1`, the concentration for half-maximal inhibition (IC50) in [3] turned out to be 4 µM; in test [5], 8.3 µM; in test [7], 8.1 µM; in test [9], 9.7 µM.
`CCCCCCCCc1ccc(CO[C@H]2CN[C@H](C)C2)cc1`: the outcome in test [10] and in test [1] was Active.
Regarding `CCCCCCCCc1ccc(CO[C@@H]2CN[C@H](CO)C2)cc1`, the half-maximal inhibitory concentration (IC50) in [3] was determined as 8.4 µM; in test [5], 16.7 µM; in [7], 11.6 µM; in [9], 13.8 µM.
As for `CCCCCCCCc1ccc(CO[C@@H]2CN[C@@H](COC)C2)cc1`, the result in test [10] and in test [1] was Active.
In the case of `CCCCCCCCc1ccc(CO[C@H]2CCNC2)cc1`, the outcome in test [10] and in test [1] was Active.
Turning to `CCCCCCCCc1ccc(CO[C@@H]2CN[C@@H](CO)C2)cc1`, the IC50 turned out to be 13.5 µM in test [2]; 0.5 µM in test [3]; 15.1 µM in test [4]; 2 µM in test [5]; 6.9 µM in [6]; 8.2 µM in test [7]. Moreover, the IC50 in test [8] stood at 13.5 µM; in test [9] it was 3.8 µM.
`CCCCCCCCc1ccc(CO[C@@H]2CN[C@@H](C)C2)cc1`: the outcome in [10] and in test [1] was Active.
Take `CCCCCCCCc1ccc(CO[C@@H]2CCNC2)cc1`: the outcome in [10] and in test [1] was Active.
